# The RNAGym collection of RNA variant scans (doi:10.1126/science.aae0568)
# Fewer inactive variants are shown than the library holds.
# B1: tRNA (parent)
# chain: GUUCCGUUGGCGUAAUGGUAACGCGUCUCCCUCCUAAGGAGAAGACUGCGGGUUCGAGUCCCGUACGGAACG
# Variants of: B1
# Assay: yeast fitness relative to wild type (ratio to wild type); higher = fitter; tRNA-Arg(CCU), competitive growth, 37 C, YPD
# Summary of the method: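 Gene amplicons from the start population and from each of six end populations were read by 100-nucleotide paired-end sequencing. Those end populations came from pooled Saccharomyces cerevisiae strains carrying tRNA-Arg(CCU) gene variants at the native locus, competed in YPD at 37°C for 24 hours. Fitness relative to wild type was worked out from changes in genotype frequencies. Genotypes needed ≥ 100 starting reads, and estimates < 0.5 were set to 0.5.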
row,Variant,yeast fitness
1,C29G C33G,0.59
2,C29G C33A,0.641
3,C29G C60U G67A A69U,0.588
4,C30A A37G A57G,≤ 0.5
5,C29U A57C,0.611
6,C29U C33A G38A G58C A65U,≤ 0.5
7,C29U C31A C66G G67U,≤ 0.5
8,C29G U35A A36C C62A,≤ 0.5
9,C29U G68A,0.937
10,C29U G68U,0.803
11,C29G U35A G58C,≤ 0.5
12,C29G G48C C61A,0.564
13,C29U C30A A37U A57C,≤ 0.5
14,C29G G48C C60G,0.515
15,C29G A37C G63A,≤ 0.5
16,C29G C49U G58C,0.558
17,C29G G56C,≤ 0.5
18,C29U G48A G56C C61U,≤ 0.5
19,C29G C46U A57G C61U,≤ 0.5
20,C29U C33U A42C,0.774
21,C29G C62U G68A,0.542
22,C29G A37C G63A A65G,≤ 0.5
23,C29U C30U G63A,0.514
24,C29G A37C A42U A57G G67A,≤ 0.5

row,Variant,yeast fitness
1,C29U C31U G41C A65G,0.609
2,C30A A43C,0.884
3,C29U C31A C46U,0.552
4,C30A C49A C66U,≤ 0.5
5,C29G G52C A57U,≤ 0.5
6,C29U A40G C60G,≤ 0.5
7,C29G G50A A57U A70U,≤ 0.5
8,C29U A45U A65C,0.544
9,C29G U53G,≤ 0.5
10,C29G U64C,0.688
11,C29G U64G,0.635
12,C29G A37G G51A C55A,≤ 0.5
13,C29U U54A,0.627
14,C30A C33A,0.652
15,C29G A45G G52C A57U,≤ 0.5
16,C29U U47A,0.795
17,C29U U47C,0.923
18,C29G G44A,0.593
19,C29U A65C C66G,0.57
20,C30A C46U G52A C55U,≤ 0.5
21,C29G C30U,0.632
22,C30A A36C G38A,≤ 0.5
23,C29G U35C U54C C61A,≤ 0.5
24,C30A C31U C60G,0.565

row,Variant,yeast fitness
1,C29U A40U U53A C60A A65G,≤ 0.5
2,C29U U47C G67U A69U,≤ 0.5
3,C29U C34G A65G,0.668
4,C29G C46U C66U,0.606
5,C30A C46G,0.991
6,C29U G41A A45C G67U,≤ 0.5
7,C29G A40C A42C A65C,0.565
8,C29G C49A A70C,0.538
9,C29G C49A A70G,≤ 0.5
10,C29G U32A C62A,0.608
11,C29G C31A U47A U59A C60U C62G C66U,≤ 0.5
12,C30A A42G U54A A57C,≤ 0.5
13,C29U U32C U35G A70U,≤ 0.5
14,C29U A45C U54A C55A,≤ 0.5
15,C29U A45C G63A,0.578
16,C29G A43U C46U G67C,≤ 0.5
17,C29G C46U A57G,0.642
18,C29G U35C G56A C62G,≤ 0.5
19,C29G C30U A65G,≤ 0.5
20,C29U C33A G38C,0.638
21,C29U C33A G38A,≤ 0.5
22,C29U A43U C46A C61G G68A,0.567
23,C29U A37G G48C G67C,≤ 0.5
24,C29G C61U C66A,≤ 0.5

row,Variant,yeast fitness
1,C29U C49A G67C,≤ 0.5
2,C29G C33U G50A A70C,≤ 0.5
3,C29U C30U A65G,0.704
4,C29G C60A G67A,≤ 0.5
5,C29U G44C C60A,≤ 0.5
6,C29G U47A C66A,0.532
7,C29U G67U A69U,≤ 0.5
8,C29U C33U U35C U54A,≤ 0.5
9,C29G A45G,0.609
10,C29U G68A A69C,≤ 0.5
11,C30A C31G G39C,0.535
12,C29G G41A,0.723
13,C29U G58C G68A,≤ 0.5
14,C29G U59G U64C,0.549
15,C29G G39C,0.852
16,C29G A36U A42G C55A,≤ 0.5
17,C30A A57U,0.768
18,C29U C66U,0.796
19,C29U C66A,0.591
20,C29G C34U U59C,0.631
21,C29U A40U G56C,0.552
22,C29G C31A G44C A65C,≤ 0.5
23,C29G A69G,≤ 0.5
24,C29G C33G G41C C66U,0.607

row,Variant,yeast fitness
1,C29G U35A A36C,≤ 0.5
2,C29U A36U A57G G58A,≤ 0.5
3,C29G A65U A70G,0.506
4,C29U C31U G41C,≤ 0.5
5,C29U C55U,0.636
6,C29G C30U G41C C66G G68A,≤ 0.5
7,C29U C33G G52A G58C A70G,≤ 0.5
8,C29G U35A G58C C66U,≤ 0.5
9,C29G G51A A69U,≤ 0.5
10,C29G A40U C66U,≤ 0.5
11,C29U G41C G56A C60G C62G,≤ 0.5
12,C29U G41A A42C G50C A70G,≤ 0.5
13,C29G C31A C55U A70U,≤ 0.5
14,C29G C34G C60G,0.562
15,C30A A40C G56A,≤ 0.5
16,C29U U32G A43U G44C U53C,≤ 0.5
17,C30A A37U G44C U53A,≤ 0.5
18,C29U G38C C55U G67C,≤ 0.5
19,C29U C46G G51A,0.543
20,C30A A36G A65G,0.648
21,C30A A36C C46G,0.532
22,C29U G41C,0.776
23,C29U G58A A69U,0.754
24,C29G G58C,0.642

row,Variant,yeast fitness
1,C29G G39C A65C,0.546
2,C29G U32A U64A,≤ 0.5
3,C29U A42U A43U C55G,0.545
4,C29U G38C A45U U59C,0.592
5,C29U C33G G44C U64C,≤ 0.5
6,C29U U35C C62U A70U,≤ 0.5
7,C29U G48C A65U,≤ 0.5
8,C29U A45C C60A,0.598
9,C29U A37C,0.894
10,C29U A43G G44A C46A,0.609
11,C29G C49A,0.664
12,C29G C49G C55A,≤ 0.5
13,C30A C31U A45C,0.663
14,C29U A42U A43U C55G C62G,≤ 0.5
15,C29U A36U C61U,≤ 0.5
16,C29U U35A C61G,≤ 0.5
17,C29G C34U G52A C60U,0.548
18,C29U G44C,0.825
19,C29G C30G C49A G56C C61U,0.982
20,C29G C31A U35C G67A,≤ 0.5
21,C29G U35C G38C A57G,≤ 0.5
22,C29G C46U,0.611
23,C29U G44C A57U,0.635
24,C29G C49G G68C,≤ 0.5

row,Variant,yeast fitness
1,C29G U35A U64C,≤ 0.5
2,C29G C55A A69U,≤ 0.5
3,C29U C30A U59G,≤ 0.5
4,C29G G41C A65U,≤ 0.5
5,C29U C31A G38C,≤ 0.5
6,C29G G41A A57G,≤ 0.5
7,C29U A36G U54C,0.542
8,C29G C31G C46G C55U A65U,0.627
9,C29G C49A U64A,≤ 0.5
10,C29U C55G G68C,≤ 0.5
11,C29U C49A U64C,0.597
12,C29G C55G,0.538
13,C29G C55A,0.577
14,C29G U35A A36C G68A,≤ 0.5
15,C29G A40U G44A,≤ 0.5
16,C29G G52C A57U A65G,≤ 0.5
17,C29U G38C,0.545
18,C29U G38A,0.733
19,C29G G50A,0.605
20,C29U U32C G51C,≤ 0.5
21,C29U C31U U54G A65U G67A,0.565
22,C29G A43G U64C,≤ 0.5
23,C29U A43G C66U,0.598
